Assay results from ChEMBL document CHEMBL1914320, “C4-alkylthiols with activity against Moraxella catarrhalis and Mycobacterium tuberculosis” (Bioorg Med Chem, 2011).
Converted amounts (≈) assume the structure as drawn. The source made the active and inactive calls. The calls are words filed in the database; no cut-off is given here.

Assays:
Moraxella catarrhalis [1] = assay: Antibacterial activity against beta-lactamase producing Moraxella catarrhalis isolate 1 at 10 ug/disc after overnight incubation by disc diffusion assay in presence of 1 mol equiv of glutathione; assay type: functional
Moraxella catarrhalis [2] = assay: Antibacterial activity against beta-lactamase producing Moraxella catarrhalis isolate 2 at 10 ug/disc after overnight incubation by disc diffusion assay in presence of 1 mol equiv of glutathione; assay type: functional; settings: for zone of inhibition at 10 µg/disc: read-out: IZ
Moraxella catarrhalis [3] = assay: Antibacterial activity against beta-lactamase producing Moraxella catarrhalis isolate 3 at 10 ug/disc after overnight incubation by disc diffusion assay in presence of 1 mol equiv of glutathione; assay type: functional; settings: for zone of inhibition at 10 µg/disc: read-out: IZ
Moraxella catarrhalis [4] = assay: Antibacterial activity against beta-lactamase producing Moraxella catarrhalis isolate 4 at 10 ug/disc after overnight incubation by disc diffusion assay in presence of 1 mol equiv of glutathione; assay type: functional; settings: for zone of inhibition at 10 µg/disc: read-out: IZ
Moraxella catarrhalis [5] = assay: Antibacterial activity against beta-lactamase producing Moraxella catarrhalis isolate 5 at 10 ug/disc after overnight incubation by disc diffusion assay in presence of 1 mol equiv of glutathione; assay type: functional; settings: for zone of inhibition at 10 µg/disc: read-out: IZ
Escherichia coli [6] = assay: Antibacterial activity against non-beta-lactamase producing Escherichia coli ATCC 25922 at 10 ug/disc after overnight incubation by disc diffusion assay; assay type: functional, organism-based
Method in brief: (§1)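 Isolates were held at −80 °C. Five colonies were suspended in Mueller-Hinton broth to a 0.5 McFarland density and swabbed onto MH agar. Discs carried 10 μg compound, applied in methanol and dried at room temperature. Plates were incubated overnight at 37 °C, and the zone of inhibition was measured in mm from the disc edge. Controls were methanol-only and penicillin discs. Run blinded, in triplicate.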

Pseudomonas aeruginosa [7] = assay: Antibacterial activity against non-beta-lactamase producing Pseudomonas aeruginosa ATCC 27853 at 10 ug/disc after overnight incubation by disc diffusion assay; assay type: functional, organism-based; method in brief: as §1
Staphylococcus aureus [8] = assay: Antibacterial activity against non-beta-lactamase producing Staphylococcus aureus ATCC 25923 at 10 ug/disc after overnight incubation by disc diffusion assay; assay type: functional, organism-based; method in brief: as §1
Enterococcus faecalis [9] = assay: Antibacterial activity against non-beta-lactamase producing Enterococcus faecalis ATCC 29212 at 10 ug/disc after overnight incubation by disc diffusion assay; assay type: functional, organism-based; method in brief: as §1
Escherichia coli [10] = assay: Antibacterial activity against non-beta-lactamase producing Escherichia coli ATCC 25922 after 48 hrs by microdilution broth method; assay type: functional, organism-based
Method in brief: (§2)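 Broth microdilution followed CLSI guidelines. Compound was dissolved in 95% ethanol, diluted at least 10-fold into Mueller-Hinton broth, then serially two-fold diluted from 500 to 15.6 μg/mL. Actively growing culture was added at 5 × 10^5 cells/mL. Plates ran 48 h at 37 °C, scored for visible growth at 24 and 48 h. MIC was the lowest concentration without growth. For MBC, 10 μL from each clear well was plated on MH agar. Controls were ethanol and penicillin. Triplicate.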

Pseudomonas aeruginosa [11] = assay: Antibacterial activity against non-beta-lactamase producing Pseudomonas aeruginosa ATCC 27853 after 48 hrs by microdilution broth method; assay type: functional, organism-based; method in brief: as §2
Staphylococcus aureus [12] = assay: Antibacterial activity against non-beta-lactamase producing Staphylococcus aureus ATCC 25923 after 48 hrs by microdilution broth method; assay type: functional, organism-based; method in brief: as §2
Enterococcus faecalis [13] = assay: Antibacterial activity against non-beta-lactamase producing Enterococcus faecalis ATCC 29212 after 48 hrs by microdilution broth method; assay type: functional, organism-based; method in brief: as §2
Moraxella catarrhalis [14] = assay: Antibacterial activity against beta-lactamase producing Moraxella catarrhalis isolate 1 at 10 ug/disc after overnight incubation by disc diffusion assay; assay type: functional; method in brief: as §1
Moraxella catarrhalis [15] = assay: Antibacterial activity against beta-lactamase producing Moraxella catarrhalis isolate 2 at 10 ug/disc after overnight incubation by disc diffusion assay; assay type: functional; settings: read-out: IZ; method in brief: as §1
Moraxella catarrhalis [16] = assay: Antibacterial activity against beta-lactamase producing Moraxella catarrhalis isolate 3 at 10 ug/disc after overnight incubation by disc diffusion assay; assay type: functional; settings: for zone of inhibition at 10 µg/disc: read-out: IZ; method in brief: as §1
Moraxella catarrhalis [17] = assay: Antibacterial activity against beta-lactamase producing Moraxella catarrhalis isolate 4 at 10 ug/disc after overnight incubation by disc diffusion assay; assay type: functional; settings: for zone of inhibition at 10 µg/disc: read-out: IZ; method in brief: as §1
Moraxella catarrhalis [18] = assay: Antibacterial activity against beta-lactamase producing Moraxella catarrhalis isolate 5 at 10 ug/disc after overnight incubation by disc diffusion assay; assay type: functional; settings: read-out: IZ; method in brief: as §1
Moraxella catarrhalis [19] = assay: Antibacterial activity against beta-lactamase producing Moraxella catarrhalis isolate 6 at 10 ug/disc after overnight incubation by disc diffusion assay in presence of 1 mol equiv of glutathione; assay type: functional; settings: for zone of inhibition at 10 µg/disc: read-out: IZ
Moraxella catarrhalis [20] = assay: Antibacterial activity against beta-lactamase producing Moraxella catarrhalis isolate 6 at 10 ug/disc after overnight incubation by disc diffusion assay; assay type: functional; settings: for zone of inhibition at 10 µg/disc: read-out: IZ; method in brief: as §1
Moraxella catarrhalis [21] = assay: Antibacterial activity against beta-lactamase producing Moraxella catarrhalis isolate 1 after 48 hrs incubation by microdilution broth method; assay type: functional; settings: isolate 1, 48 h; method in brief: as §2
Moraxella catarrhalis [22] = assay: Antibacterial activity against beta-lactamase producing Moraxella catarrhalis isolate 2 after 48 hrs incubation by microdilution broth method; assay type: functional; settings: isolate 2, 48 h; method in brief: as §2
Moraxella catarrhalis [23] = assay: Antibacterial activity against beta-lactamase producing Moraxella catarrhalis isolate 3 after 48 hrs incubation by microdilution broth method; assay type: functional; settings: isolate 3, 48 h; method in brief: as §2
Moraxella catarrhalis [24] = assay: Antibacterial activity against beta-lactamase producing Moraxella catarrhalis isolate 4 after 48 hrs incubation by microdilution broth method; assay type: functional; settings: isolate 4, 48 h; method in brief: as §2
Moraxella catarrhalis [25] = assay: Antibacterial activity against beta-lactamase producing Moraxella catarrhalis isolate 5 after 48 hrs incubation by microdilution broth method; assay type: functional; settings: isolate 5, 48 h; method in brief: as §2
Moraxella catarrhalis [26] = assay: Antibacterial activity against beta-lactamase producing Moraxella catarrhalis isolate 6 after 48 hrs incubation by microdilution broth method; assay type: functional; settings: isolate 6, 48 h; method in brief: as §2
[27] = system: Mycobacterium tuberculosis; assay: Antimycobacterial activity against wild type Mycobacterium tuberculosis H37Rv by Alamar blue assay; assay type: functional

Row | SMILES | inhibition zone (IZ) (Moraxella catarrhalis [1]) | inhibition zone (IZ) (Moraxella catarrhalis [3]) | inhibition zone (IZ) (Moraxella catarrhalis [4]) | Activity (Escherichia coli [6]) | Activity (Pseudomonas aeruginosa [7]) | Activity (Staphylococcus aureus [8]) | Activity (Enterococcus faecalis [9]) | Activity (Escherichia coli [10]) | Activity (Pseudomonas aeruginosa [11]) | Activity (Staphylococcus aureus [12]) | Activity (Enterococcus faecalis [13]) | zone of inhibition at 10 µg/disc (Moraxella catarrhalis [15]) | zone of inhibition at 10 µg/disc (Moraxella catarrhalis [16]) | zone of inhibition at 10 µg/disc (Moraxella catarrhalis [17]) | zone of inhibition at 10 µg/disc (Moraxella catarrhalis [18]) | zone of inhibition at 10 µg/disc (Moraxella catarrhalis [2]) | zone of inhibition at 10 µg/disc (Moraxella catarrhalis [3]) | zone of inhibition at 10 µg/disc (Moraxella catarrhalis [4]) | zone of inhibition at 10 µg/disc (Moraxella catarrhalis [5]) | zone of inhibition at 10 µg/disc (Moraxella catarrhalis [19]) | also measured
1 | CCC(CC)(CO)SC1CC(=O)N1 (stereo not given) | inactive | inactive | inactive | inactive | inactive | inactive | inactive | inactive | inactive | inactive | inactive | – | – | – | – | – | – | – | – | – | inhibition zone (IZ) (Moraxella catarrhalis [2]): inactive; inhibition zone (IZ) (Moraxella catarrhalis [5]): inactive
2 | CC(=O)SC1CC(=O)N1 (racemic) | – | – | – | inactive | inactive | inactive | inactive | inactive | inactive | inactive | inactive | 20 mm | 24 mm | 26 mm | 28 mm | 19 mm | 19 mm | 22 mm | 24 mm | 19 mm | zone of inhibition at 10 µg/disc (Moraxella catarrhalis [14]; read-out: IZ): 19 mm; zone of inhibition at 10 µg/disc (Moraxella catarrhalis [1]; read-out: IZ): 16 mm; zone of inhibition at 10 µg/disc (Moraxella catarrhalis [20]): 20 mm
3 | CC(=O)SC1CC(=O)N1S(=O)(=O)O (racemic) | inactive | – | – | inactive | inactive | inactive | inactive | inactive | inactive | inactive | inactive | 12 mm | 17 mm | 12 mm | 17 mm | 11 mm | 12 mm | 14 mm | 18 mm | 12 mm | inhibition zone (IZ) (Moraxella catarrhalis [14]): inactive; zone of inhibition at 10 µg/disc (Moraxella catarrhalis [20]): 11 mm
4 | CCC(C=O)(CC)SSC(CC)(CC)C1C(OC)C(=O)N1CC(=O)OC (racemic) | inactive | inactive | inactive | inactive | inactive | inactive | inactive | inactive | inactive | inactive | inactive | 10 mm | – | – | 7 mm | 7 mm | – | – | 7 mm | – | inhibition zone (IZ) (Moraxella catarrhalis [14]): inactive; inhibition zone (IZ) (Moraxella catarrhalis [16]): inactive; inhibition zone (IZ) (Moraxella catarrhalis [17]): inactive; inhibition zone (IZ) (Moraxella catarrhalis [19]): inactive; MBC (Moraxella catarrhalis [21]): > 500 µg/mL; MBC (Moraxella catarrhalis [22]): > 500 µg/mL; MBC (Moraxella catarrhalis [23]): < 15.6 µg/mL; MBC (Moraxella catarrhalis [24]): < 15.6 µg/mL; MBC (Moraxella catarrhalis [25]): < 15.6 µg/mL; MBC (Moraxella catarrhalis [26]): < 15.6 µg/mL; MBC [27]: 200 µg/mL (≈ 493 µM); inhibition zone (IZ) (Moraxella catarrhalis [20]): inactive
